# Screens as filed in PubChem.
# OX1R antag-1: human HCRTR1 antagonism. CHO/OX1R cells, Fluo-8 calcium fluorescence, orexin A. O43613. inhibition, % at 5 µM. AID 434989. actives 0.43% (n = 330,000);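 active = inhibition above its plate's threshold, mean inhibition of all tested compounds on the plate plus 3 SD, cut at about 37% in these data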;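 also: 0% = orexin A challenge wells and 100% = SB-334867-A antagonist wells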
# TAAR1 ag: human TAAR1 agonism; Q96RJ0; CHO RD-HGA16 TAAR1, Fluo-8 calcium fluorescence; vehicle wells 0%, saturating PEA agonist 100%; activation, % at 3 µM; actives 0.99% (n = 360,000); AID 624467;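 active = activation above the mean activation of all test compounds in the run plus 3 SD, cut at about 38% in these data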
# Target sequence (Q96RJ0 whole entry, looked up): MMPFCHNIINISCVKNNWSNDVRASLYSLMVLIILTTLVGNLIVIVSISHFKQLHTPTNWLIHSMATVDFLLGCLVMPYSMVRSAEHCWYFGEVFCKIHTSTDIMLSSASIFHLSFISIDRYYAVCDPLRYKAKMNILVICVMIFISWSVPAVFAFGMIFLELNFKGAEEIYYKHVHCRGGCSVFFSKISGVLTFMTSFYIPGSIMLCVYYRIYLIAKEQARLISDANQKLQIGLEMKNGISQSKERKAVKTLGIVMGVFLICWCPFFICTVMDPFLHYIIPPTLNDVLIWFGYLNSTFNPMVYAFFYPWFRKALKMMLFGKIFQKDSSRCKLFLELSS
#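 System: CHO-derived RD-HGA16 cells with stable Gα16 and human TAAR1 / Times: 17-24 h plating, Fluo-8 75 min 37 °C, 30 min RT / Technique: calcium-sensitive Fluo-8 signal, excitation 470-495, emission 515-575 nm / Measure: % activation relative to PEA EC100 response / Benchmarks: DMSO and PEA EC100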
# GPR7 antagonist: antagonists of human GPR7 (neuropeptides B/W receptor 1); P48145; GPR7-expressing cells, fluorescence antagonist assay; inhibition, % at 4.4 µM; actives 1.1% (n = 290,000); AID 1861; in the data active = inhibition above about 16%, passing the limit was not always enough;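 also: cells stimulated with the agonist NPW; 0% = agonist with vehicle and 100% = vehicle without agonist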
# CHO parental Ca: signal in parental CHO cells, OX1R antagonist counter-screen. parental CHO-K1, ATP-induced calcium, Fluo-8 fluorescence. inhibition, % at 5.6 µM. actives 0.63% (n = 330,000). AID 463079;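 active = inhibition above that plate's mean sample inhibition plus 3 SD, cut at about 26% in these data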;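 also: 0% = ATP-challenged DMSO wells and 100% = DMSO wells without ATP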
#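 Assay system: parental CHO cells; Read-out basis: percent inhibition of ATP-evoked calcium rise, normalized to controls; Benchmarks: ATP and no-ATP DMSO wells; Compound dosing: single nominal dose of 5.6 µM per compound; Signal: Fluo-8 calcium dye fluorescence; Also added: ATP as calcium-mobilizing challenge; Repeats: singlicate.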
# TAAR1 antag: human TAAR1 antagonism; Q96RJ0; CHO RD-HGA16 TAAR1, Fluo-8 calcium fluorescence, antagonist; inhibition, % at 3 µM; actives 1.5% (n = 360,000); AID 624466;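 active = inhibition above a per-plate cutoff, the mean inhibition of test compounds on that plate plus 3 SD, cut at about 49% in these data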;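 also: 0% = DMSO plus EC80 beta-PEA response and 100% = DMSO alone without agonist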
#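 Test system: CHO RD-HGA16 cells bearing hTAAR1 | Reagent: β-PEA, EC80 | Compound dosing: 3 µM, single point | Schedule: Dye loading 75 min at 37 °C, then 30 min room temperature | Signal: Calcium fluorescence with Fluo-8 | Evaluation: Percent inhibition of PEA-evoked calcium signal, max/basal emission ratio | Control set: DMSO-only wells and EC80 β-PEA-stimulated wells | Repeats: Singlicate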
# OX1R antag-2: OX1R (human) antagonism. O43613. OX1R-expressing cells, FRET antagonist read-out. inhibition, % at 6.6 µM. actives 1.8% (n = 330,000); in the data active = inhibition mostly above about 38%, no sharp cut-off; inactive = mostly below about 40%;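 also: 0% = agonist challenge alone and 100% = reference antagonist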
# Numbers without * were called inactive; x = not tested or not shown. Only some compounds are listed: those with a hit (about 4.6% of all), similar ones and a draw of the others.
SMILES,OX1R antag-1,TAAR1 ag,GPR7 antagonist,CHO parental Ca,TAAR1 antag,OX1R antag-2
Cc1cc(C)nc(-n2nc(C)cc2NC(=O)CN2CCc3ccccc3C2)n1,-28,43*,-3,-30,0,12
CCn1c(N2CCN(S(=O)(=O)c3ccccc3C(F)(F)F)CC2)nc2ccccc21,-12,24,-14,-2,42,17
COc1ccc(NC(=O)CSc2nnc(-c3cccc(O)c3)o2)cc1,-11,40*,7,15,-12,9
COC(=O)N1C[C@H](OCc2ccc3c(c2)OCO3)[C@H]2C[C@@H]1c1ccccc1O2,x,-2,x,x,-39,x
COC(=O)c1cc2c(c3c4cc(C)ccc4n(S(=O)(=O)c4ccc(C)cc4)c13)C(=O)N(Cc1ccc(N(C)C)cc1)C2,x,-2,x,x,-4,x
Cc1cccc(NC(=O)CCS(=O)(=O)c2cccc3nsnc23)c1C,-27,5,-1,-24,-4,63*
O=[N+]([O-])c1cccnc1N1CCOCC1,6,5,0,0,10,10
CCN1C(c2ccc(F)cc2)=CS/C1=C(/C#N)c1nnc2n1-c1ccccc1SC2,x,1,x,x,29,x
O=C(COCc1ccccc1)N[C@@H](Cc1ccc(O)cc1)C(=O)O,-15,8,-16,-4,11,4
O=C(COC(=O)/C=C/c1ccc(Cl)cc1)Nc1ccc2c(c1)OCCO2,-15,42*,-8,5,54*,11
C=CC[C@]12C[C@@]3(O[C@H](C4CCCCC4)N=C3C[C@H](c3ccc(OC)cc3)[C@H]1C)N(Cc1ccncc1)C2=O,x,-2,x,x,-51,x
O=C(NCc1ccc2c(c1)OCO2)c1cc([N+](=O)[O-])ccc1N1CCCCC1,-21,3,37*,-19,42,26
C=C(C)Cn1c(CCCNC(=O)CCC)nc2ccccc21,-37,0,-5,-20,-5,-4
Cc1ccc(NC(=O)C[n+]2ccn(C3=C([O-])c4ccccc4C3=O)c2)cc1,-7,43*,-25,-2,11,40
CCOC(=O)C1CCN(Cc2cnc(Oc3ccc(N)cc3)s2)CC1,-17,17,-5,-13,-11,6
O=C(Nc1ccccc1)c1cc(C2CCCCN2S(=O)(=O)Cc2cccc(C(F)(F)F)c2)on1 (centres undefined),x,2,x,x,-29,x
O=C(CSc1nnc2ccc(-c3cccnc3)nn12)Nc1ccccc1,-15,1,x,-11,-10,40
COC(=O)[C@]12C[C@H](CC(=O)NCc3cccc4ccccc34)C(=O)N(Cc3ccccc3)C1=C[C@H](C1CCCC1)O[C@@H]2C,x,0,x,x,-15,x
CC(C)OCCCn1c(=NC(=O)c2ccncc2)c(C#N)cc2c(=O)n3ccccc3nc21,-22,9,-3,-12,10,52*
O=C(O)c1ccc(Nc2ccc3nonc3c2[N+](=O)[O-])cc1,9,5,-9,-7,-2,57*
O=C(/C=C/c1cccc([N+](=O)[O-])c1)Nc1cccc(NC(=O)c2cccs2)c1,-1,11,-14,-13,58*,70*
O=C(Nc1ccncc1)c1ccc2c(c1)C(=O)N(C1CCCCC1)C2=O,43,32,1,51*,45,45
O=[n+]1c2c(n([O-])c3cc(F)c(N4CCCC4)cc31)CCC2,8,16,6,3,4,68*
NC(=O)c1c(N)[nH]c(C(=O)c2ccccc2)c1-c1ccc(Br)cc1,x,4,x,x,-1,x
O=Cc1c[nH]c2cccc(OCc3ccccc3)c12,x,-2,x,x,49*,x
CCN(Cc1ccccc1)S(=O)(=O)c1cc(C(=O)OC)n(C)c1,-1,0,-5,-6,17,15
